Measured values reported in ChEMBL document CHEMBL2163315, “Synthesis and SAR of geminal substitutions at the C5' carbosugar position of pyrimidine-derived HCV inhibitors” (Bioorg Med Chem Lett, 2012).

Key:
[1] = Cytotoxicity against human hepatoma cells assessed as effect on cellular GAPDH RNA level; type: cell-based
[2] = Cytotoxicity against human hepatoma cells after 3 days by MTS assay; type: cell-based
How it was run: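 Replicon cells treated the same way as in the replicon activity assay (DMSO vehicle, 10% FBS, 3 days). Viability read three days post dosing by MTS (CellTiter 96 Aqueous One). CC50 is the concentration giving 50% inhibition relative to vehicle-treated cells.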

[3] = AUC (0 to 24 hrs) in cynomolgus monkey at 3 mg/kg, po; type: ADME, organism-based, Macaca fascicularis; parameters: time < 24 hr, dose 3 mg/kg, route oral; conditions: plasma
How it was run: (§1)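 Oral dosing at 3 mpk to dog and monkey. Plasma exposure monitored over 0–24 h.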

[4] = Oral bioavailability in dog at 3 mg/kg; type: ADME, organism-based, Canis lupus familiaris; conditions: in vivo
[5] = AUC (0 to 24 hrs) in dog at 3 mg/kg, po; type: ADME, organism-based, Canis lupus familiaris; parameters: time < 24 hr, dose 3 mg/kg, route oral; conditions: plasma; how it was run: as §1
Hepatitis C virus = assay: Antiviral activity against Hepatitis C virus genotype 1b Con1 infected in human hepatoma cells assessed as inhibition of viral RNA replication by subgenomic replicon assay; type: functional, organism-based, Hepacivirus hominis; conditions: genotype 1b Con 1
How it was run: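 Subgenomic 1b-Con1 replicon cells seeded at 5000 cells/well one day before dosing. Compound in DMSO added as 10 serial twofold dilutions in triplicate (final 0.5% DMSO, 10% FBS). Cells harvested three days post dosing. Replicon RNA quantified by real-time RT-PCR (Taqman), normalised to GAPDH RNA as endogenous control. EC50 calculated from the dose-response.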

[6] = Oral bioavailability in cynomolgus monkey at 3 mg/kg; type: ADME, organism-based, Macaca fascicularis; conditions: in vivo
[7] = Cytotoxicity against human hepatoma cells assessed as inhibition of [methyl-14C]thymidine incorporation in DNA after 3 days by scintillation proximity assay; type: cell-based; conditions: for CC50 at 72 h: human hepatoma cells
How it was run: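 Replicon cells seeded in scintillating microplates one day before treatment. Various inhibitor concentrations added in triplicate together with [methyl-14C]-thymidine (final 0.5 µCi/mL media) and incubated three days. Incorporated label read by scintillation proximity counting. DNA CC50 is the concentration giving 50% inhibition of thymidine incorporation relative to vehicle-treated cells.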

[8] = Drug uptake in rat liver at 10 mg/kg, po after 6 hrs; type: ADME, organism-based; parameters: dose 10 mg/kg, route oral; conditions: read-out: Drug uptake
How it was run: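 Rats dosed orally at 10 mpk. Compound concentration in liver measured at 6 h.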

[9] = AUC (0 to 24 hrs) in rat at 10 mg/kg, po; type: ADME, organism-based; parameters: time < 24 hr, dose 10 mg/kg, route oral; conditions: plasma
How it was run: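 Oral dosing to rats at 10 mpk. Plasma exposure monitored over 0–24 h.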

[10] = Oral bioavailability in rat at 10 mg/kg; type: ADME, organism-based; conditions: in vivo
[11] = AUC (0 to 6 hrs) in rat at 10 mg/kg, po; type: ADME, organism-based; parameters: time < 6 hr, dose 10 mg/kg, route oral; conditions: plasma
How it was run: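 Single oral dose of 10 mpk given to rats, as HCl salt. Plasma exposure expressed as AUC over 0–6 h.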

SMILES	CC50 [1]	CC50 at 72 h [2]	AUC(0-t) at 24 h [3]	bioavailability [4]	AUC(0-t) at 24 h [5]	EC50 (Hepatitis C virus)	bioavailability [6]	CC50 at 72 h [7]	concentration at 6 h [8]	AUC(0-t) at 24 h [9]	bioavailability [10]	AUC(0-t) at 6 h [11]	CC25 ([7]; 72 h)
COC[C@@H](C)Nc1nc(C)c(-c2nc3c(C)nccc3s2)c(N[C@@H]2C[C@H](C(C)(C)O)[C@@H](O)[C@H]2O)n1	> 3 µM	> 3 µM	10 µM·h	50%	4.2 µM·h	20 nM	50%	25 µM	900 ng/g	18 µM·h	81%		
CO[C@H](C)CNc1nc(C)c(-c2nc3c(C)nccc3s2)c(N[C@@H]2C[C@H](C(C)(C)O)[C@@H](O)[C@H]2O)n1	> 25 µM	> 25 µM	13 µM·h	56%	3.2 µM·h	20 nM	45%	25 µM	1300 ng/g	6.7 µM·h	58%		
Cc1nc(NCC2CCCCO2)nc(N[C@@H]2C[C@H](C(C)(C)O)[C@@H](O)[C@H]2O)c1-c1nc2c(C)nccc2s1 (stereo partly drawn)	> 25 µM	> 25 µM				4 nM			1800 ng/g			9.9 µM·h	3 µM
CSCCNc1nc(C)c(-c2nc3c(C)nccc3s2)c(N[C@@H]2C[C@H](C(C)(C)O)[C@@H](O)[C@H]2O)n1	> 25 µM	> 25 µM				8 nM						1.6 µM·h	
COCC1(CNc2nc(C)c(-c3nc4c(C)nccc4s3)c(N[C@@H]3C[C@H](C(C)(C)O)[C@@H](O)[C@H]3O)n2)CC1	> 25 µM	> 25 µM				20 nM						0.7 µM·h	
Cc1nc(NCc2c(F)cc(F)cc2F)nc(N[C@@H]2C[C@H](C(C)(C)O)[C@@H](O)[C@H]2O)c1-c1nc2c(C)nccc2s1	> 25 µM	> 25 µM				4 nM						0.4 µM·h	
Cc1nc(N[C@H](C)c2ccc(OC(F)(F)F)cc2)nc(N[C@@H]2C[C@H](C(C)(C)O)[C@@H](O)[C@H]2O)c1-c1nc2c(C)nccc2s1	> 25 µM	> 25 µM				180 nM						1.2 µM·h	
Cc1nc(NCC(F)(F)F)nc(N[C@@H]2C[C@H](C(C)(C)O)[C@@H](O)[C@H]2O)c1-c1nc2c(C)nccc2s1	20 µM	> 12 µM				10 nM						1.8 µM·h	
Cc1nc(NCCN(C)C)nc(N[C@@H]2C[C@H](C(C)(C)O)[C@@H](O)[C@H]2O)c1-c1nc2c(C)nccc2s1	7 µM	12 µM				130 nM							
Cc1nc(NCCN2CCOCC2)nc(N[C@@H]2C[C@H](C(C)(C)O)[C@@H](O)[C@H]2O)c1-c1nc2c(C)nccc2s1	> 25 µM	> 25 µM				20 nM						0.2 µM·h	
Cc1nc(NCC2CC2)nc(N[C@@H]2C[C@H](CO)[C@@H](O)[C@H]2O)c1-c1nc2cnccc2s1	3 µM												
Cc1nc(NCC2CC2)nc(N[C@@H]2C[C@H]([C@H](C)O)[C@@H](O)[C@H]2O)c1-c1nc2cnccc2s1.Cl	18 µM	13 µM				20 nM						1.3 µM·h	
Cc1nc(NCC2CC2)nc(N[C@@H]2C[C@H](C(C)(C)O)[C@@H](O)[C@H]2O)c1-c1nc2cnccc2s1.Cl	> 12 µM	> 12 µM				20 nM						8.5 µM·h	
Cc1nc(N[C@H](C)C2CC2)nc(N[C@@H]2C[C@H](C(C)(C)O)[C@@H](O)[C@H]2O)c1-c1nc2cnccc2s1	> 25 µM	25 µM				30 nM						11 µM·h	
COCCNc1nc(C)c(-c2nc3cnccc3s2)c(N[C@@H]2C[C@H](C(C)(C)O)[C@@H](O)[C@H]2O)n1	> 25 µM	> 25 µM				50 nM						1.3 µM·h	
Cc1nc(NCC2CC2)nc(N[C@@H]2C[C@H](C(C)(C)O)[C@@H](O)[C@H]2O)c1-c1nc2c(C)nccc2s1	> 25 µM	> 25 µM	0.3 µM·h	66%	4.9 µM·h	20 nM	6%	25 µM	9500 ng/g	10 µM·h	39%		
Cc1nc(N[C@H](C)C2CC2)nc(N[C@@H]2C[C@H](C(C)(C)O)[C@@H](O)[C@H]2O)c1-c1nc2c(C)nccc2s1	> 25 µM	> 25 µM	0.5 µM·h	32%	2.1 µM·h	20 nM	4%	> 25 µM	13700 ng/g	19 µM·h	54%		
COCCNc1nc(C)c(-c2nc3c(C)nccc3s2)c(N[C@@H]2C[C@H](C(C)(C)O)[C@@H](O)[C@H]2O)n1	> 25 µM	> 25 µM	3.7 µM·h	18%	0.9 µM·h	20 nM	46%	7 µM	1900 ng/g	16 µM·h	49%		
CCC(O)(CC)[C@H]1C[C@@H](Nc2nc(NCC3CC3)nc(C)c2-c2nc3c(C)nccc3s2)[C@H](O)[C@@H]1O	> 6 µM	> 6 µM				5 nM						10 µM·h	
CCC(O)(CC)[C@H]1C[C@@H](Nc2nc(NCCOC)nc(C)c2-c2nc3c(C)nccc3s2)[C@H](O)[C@@H]1O	> 25 µM	> 25 µM				10 nM						1.4 µM·h	
Cc1nc(NCC2CC2)nc(N[C@@H]2C[C@H](C3(O)CC3)[C@@H](O)[C@H]2O)c1-c1nc2c(C)nccc2s1	> 25 µM	> 25 µM				4 nM						1.6 µM·h	
COCCNc1nc(C)c(-c2nc3c(C)nccc3s2)c(N[C@@H]2C[C@H](C3(O)CC3)[C@@H](O)[C@H]2O)n1	> 25 µM	13 µM				7 nM						3.9 µM·h	
COCC(O)(COC)[C@H]1C[C@@H](Nc2nc(NCC3CC3)nc(C)c2-c2nc3c(C)nccc3s2)[C@H](O)[C@@H]1O	> 6 µM	> 6 µM				2 nM		4 µM					
CCOCCNc1nc(C)c(-c2nc3c(C)nccc3s2)c(N[C@@H]2C[C@H](C(O)(COC)COC)[C@@H](O)[C@H]2O)n1	> 12 µM	6 µM				3 nM							
Cc1nc(N)nc(N[C@@H]2C[C@H](C(C)(C)O)[C@@H](O)[C@H]2O)c1-c1nc2c(C)nccc2s1	4 µM	6 µM				40 nM							
Cc1nc(NC2CC2)nc(N[C@@H]2C[C@H](C(C)(C)O)[C@@H](O)[C@H]2O)c1-c1nc2c(C)nccc2s1	> 6 µM	> 6 µM				50 nM						58 µM·h	
Cc1nc(N(C)CC2CC2)nc(N[C@@H]2C[C@H](C(C)(C)O)[C@@H](O)[C@H]2O)c1-c1nc2c(C)nccc2s1	> 25 µM	23 µM				90 nM							
